Data taken from the EternaBench riboswitch data.

Test system: MS2 coat protein
Assay: apparent Kd, MS2 coat protein; higher = weaker binding; RNA-MaP array; FMN 200 µM where present
In short: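 Designs were transcribed by stalled E. coli RNA polymerase on Illumina sequencing-chip clusters. They were titrated with SNAP-549-labelled MS2 coat protein from 0.7 or 1.5 nM, doubling to 3 µM, without and then with constant ligand. Buffer: 100 mM Tris-HCl pH 7.5, 80 mM KCl, 4 mM MgCl2, BSA, DTT, yeast tRNA, Tween-20. Green signal was normalised to red-channel RNA signal and control-cluster median Fmax. Apparent Kd is the median of filtered per-cluster binding-curve fits.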

[1] = designed as: ON switch for flavin mononucleotide, no ligand
[2] = ligand present: flavin mononucleotide, designed as: ON switch for flavin mononucleotide
[3] = designed as: OFF switch for flavin mononucleotide, no ligand
[4] = ligand present: flavin mononucleotide, designed as: OFF switch for flavin mononucleotide

Sequence	apparent Kd [1] [µM]	apparent Kd [2] [µM]	apparent Kd [3] [µM]	apparent Kd [4] [µM]
ACCUGGACCACAGGAUAUCCCAAUGUUUUACAGGGAGAAGGGUGAGAGUAUGACAUGAGGAUCACCCAUGUUGUCCAGGCGGAA	0.442	0.191		
GAUCAACAUGAGGAUCACCCAUGUGAGGAUAUGUAUCAUAGAUCUUCGGAUCUAUGAUACAGAAGGCAUGUAGG			0.101	0.118
ACUGUUAAGACAGGAUAUCGAUUAUAACCUCUAAAACAUGAGGAUCACCCAUGUAGUCCGUAUUGCGAGAAGGGUCAUCUUAGA	0.274	0.205		
AAGUCGUGAGGAUAUACAUGGAUAUACAUUUAUGUGGACCUACAUGAGGAUCACCCAUGUAGAAGGCACGAAUA			0.0852	0.0694
GAAGCUCUGCAGCGAUUAGCUACAUGAGGAUCACCCAUGUGGGAGGAUAUACGUCGCUCCGCGGAGUAGAAGGCUUACAUGCGG			0.00986	0.0217
AUCUUGCGAGGAUAUACUUACUUUUUUUCAUUUGGUUGCGAACAUGAGGAUCACCCAUGUAGAAGGUGCAUAAC			0.0276	0.0236
AACAUGGUCCAGAAGGGCUAUUUAUUUAAUUAUUAUUUAGAACAGCAUAGCAGGAUAUGGUUAACAUGAGGAUCACCCAUGUAC	0.016	0.0115		
UUGCCUCAGAACAUGAGGAUCACCCAUGUGCUGCGGGCAACGUAGGAUAUGAUGGUGUGACACCAUCAGAAGGAUGAUGGUACC	0.00597	0.00581		
AGUAUGCGGCAGGAUAUCCAUCCGCGAAAAGGUGGAGAAGGGCUGACAUGAGGAUCACCCAUGUGCGUUUUGUA			0.056	0.04
AGUGUCAUCGAGAAGGCCUUAAGAACAUGAGGAUCACCCAUGUAACAUGGGAGGAUAUCGAUGAUACAGCUACGUUUCGUAGCA	0.0124	0.00521		
GCGGCUAGUGCAGGAUAUCGGCGCGUGUAGCGCCGAGAAGGGCACAUGAGGAUCACCCAUGUGAUCAAUCACUGCUAAGGCCGC			0.00483	0.00491
AAGUCUGGACGAGGAUAUCAGCUGUAACUGGCGUCGACAUGAGGAUCACCCAUGUUGCUAUAGGGUGAGAAGGCGUUUGGGCAA	0.0477	0.0288		
AAAUAGUUAGGAUAUACAUGAGGAUCACCCAUGUGGACUGAUGGCGAUUGAUUUAGUGGUAGAAGGGACUCAAA			0.0403	0.0584
AAUAAUAGCGAGGAUAUCGUAUCGGAAACGAUACGAGAAGGCGUAACAUGAGGAUCACCCAUGUUCCUCAAUAA			0.038	0.313
AAAAAACAUGAGGAUCACCCAUGUCAGGAUAUCGAAAAAAAAAAAAAAAAAAAAAAAACGAGAAGGGACAAAAA			0.0993	0.104
AUAUAUCAUACAGGAUAUACAUGAGGAUCACCCAUGUGUCCUCCAUAAUUGACACCAAUUAUGCUGUAGAAGGGUAUGAUAUAU			0.293	0.258
CCGGAAAUACAGGAUAUCGUAUCGGAUACGAUACGAGAAGGGUAUACAUGAGGAUCACCCAUGUGUCCUACCGG			0.0251	0.032
AGUACUACAGGAUAUACAUGAGUGAUACUCAUAUACCUACUACAUGAGGAUCACCCAUGUAGAAGGGUAGUACA			0.0149	0.0117
CAACCAGUGAAGGAUAUCAUCGAGGCUCGGCAUUGAGAAGGUUACACAUGAGGAUCACCCAUGUGGUUUCGUUC			0.0145	0.0147
AUUAAUUAAUUAAUACAUGAGGAUCACCCAUGUAAUAAGAUCAAGGAUAUCAGCUCGAUUAGAGCUGAGAAGGUGAUCACAUGU	0.772	0.223		
UUAUUAUAUGUAGGAUAUGCAUAUUAUUAUUAUGCAGAAGGACAUGAGGAUCACCCAUGUAUAUUAUUAUUAUAUAUUAUAUAU			0.0301	0.0537
GGUUGUCAUAGUCAUCCUUUCCGUACAUGAGGAUCACCCAUGUAGGAUAUGCUACUCACAGAGUAGCAGAAGGGCGUGUGUCUU			0.019	0.0196
UAUAUGUGAGGAUAUCAGGUGUGCUAGCGUACUGGUACAUCUGAGAAGGCACAUGAGGAUCACCCAUGUUUCUU			0.0263	0.088
